ABHD4 inh: inhibitors of mouse ABHD4; Q8VD66; purified mABHD4, FP-Rh probe fluorescence polarization; inhibition, % at 8.92 µM; 370,000 tested, 0.54% active; AID 720543;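 active means inhibition exceeding the mean over every tested compound plus 3 SD, cut at about 30% in these data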
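system = mouse ABHD4 enzyme, wild type | medium = HEPES pH 7.0, NaCl, Pluronic buffer | also added = FP-Rh probe | incubation = Enzyme–compound pre-incubation 45 min, then probe 60 min, both 25 °C | technique = fluorescence polarization, excitation 525 nm, emission 598 nm, BODIPY TMR filters | controls = S159A mutant high control, sample median low control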
HTRA1 inh: blocks human HTRA1 serine peptidase; Q92743; recombinant HTRA1, FP-rhodamine activity-based probe, fluorescence polarization; inhibition, % at 5.96 µM; 340,000 tested, 0.5% active; AID 504803; in the data active means inhibition above about 36%
PAFAH2 inh: PAFAH2 (human) inhibition | Q99487 | 340,000 tested, 0.99% active | inhibition, % at 3.39 µM | recombinant PAFAH2, FP-rhodamine activity probe, fluorescence polarization;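 active means inhibition above the mean over all tested compounds plus 3 SD, cut at about 30% in these data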;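 further: inhibitors block probe labeling of enzyme so polarization drops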
pPAFAH inh: pPAFAH (human) enzyme inhibition. inhibition, % at 3.39 µM. Q13093. AID 463082. recombinant pPAFAH, FP-rhodamine probe fluorescence polarization. 330,000 tested, 1.5% active;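 active means inhibition above the mean inhibition across the screen plus 3 SD, cut at about 25% in these data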;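 further: inhibitors block binding of the rhodamine activity-based probe so polarization drops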
PAFAH1B3 FP inh: PAFAH1B3 (human) inhibition; recombinant PAFAH1B3, FP-rhodamine probe, fluorescence polarization; 340,000 tested, 0.28% active; AID 492972; inhibition, % at 3.39 µM; Q15102;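 active means inhibition above the screen-wide average of all tested compounds plus 3 SD, cut at about 25% in these data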
Target sequence (Q15102 whole entry, looked up): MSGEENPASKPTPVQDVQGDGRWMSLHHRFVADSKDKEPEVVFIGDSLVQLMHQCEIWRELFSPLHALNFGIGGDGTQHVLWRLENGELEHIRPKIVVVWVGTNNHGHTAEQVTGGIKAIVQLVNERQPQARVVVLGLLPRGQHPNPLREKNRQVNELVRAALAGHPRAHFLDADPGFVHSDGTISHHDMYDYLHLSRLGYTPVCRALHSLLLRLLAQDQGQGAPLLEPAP
PAFAH1B2 inh: PAFAH1B2 (human) inhibition | 340,000 tested, 1.2% active | recombinant PAFAH1B2, FP-rhodamine activity probe, fluorescence polarization | inhibition, % at 3.39 µM | P68402;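 active means inhibition above the mean of all tested compounds plus 3 SD, cut at about 24% in these data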
Target sequence (P68402 whole entry, looked up): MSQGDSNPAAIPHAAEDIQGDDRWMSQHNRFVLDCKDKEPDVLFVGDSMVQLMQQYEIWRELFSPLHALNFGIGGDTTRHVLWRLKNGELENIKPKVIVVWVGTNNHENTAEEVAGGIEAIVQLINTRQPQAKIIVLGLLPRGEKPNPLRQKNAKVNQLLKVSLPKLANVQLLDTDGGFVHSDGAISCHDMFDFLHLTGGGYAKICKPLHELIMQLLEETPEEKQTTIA
pPAFAH confirm: pPAFAH (human) inhibition, confirmed; AID 463230; shares compounds with pPAFAH inh; inhibition, % at 3.39 µM; recombinant pPAFAH, FP-Rh probe fluorescence polarization; 2,300 tested, 72% active;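 active means mean inhibition of the triplicate above the hit cutoff set for the earlier primary screen, cut at about 25% in these data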
HTRA1 inh conf: confirmation of human HTRA1 inhibitors; shares compounds with HTRA1 inh; recombinant HTRA1, FP-rhodamine activity-based probe, fluorescence polarization; inhibition, % at 5.96 µM; 1,600 tested, 66% active; AID 540248;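 active means mean inhibition over three repeats above a set limit taken from the earlier primary screen, cut at about 37% in these data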;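 further: inhibitors block probe binding so polarization drops and inhibition rises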
mABHD4 conf: confirmation of mouse ABHD4 inhibitors | shares compounds with ABHD4 inh | purified mABHD4, FP-Rh probe fluorescence polarization | inhibition, % at 8.92 µM | 1,800 tested, 55% active | AID 720658;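 active means mean inhibition across replicates above the hit cutoff set in the primary screen, cut at about 30% in these data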
Hits are given with their value; - = inactive; . = no result given. Rows were chosen to be rich in hits. Some 2.8% of all compounds tested hit in one or more screens of this group.

SMILES | ABHD4 inh | HTRA1 inh | PAFAH2 inh | pPAFAH inh | PAFAH1B3 FP inh | PAFAH1B2 inh | pPAFAH confirm | HTRA1 inh conf | mABHD4 conf
CC(=O)N1CC=C2C(C#N)=C(N)C(C#N)(C#N)C(CCc3ccccc3)C2C1 (stereo unspecified) | - | - | - | - | - | - | . | . | .
O=C(NN1C(=O)/C(=C/C=C/c2ccco2)SC1=S)c1ccncc1 | 49.3 | . | . | 72.1 | . | . | - | . | -
O=c1/c(=C/c2ccccn2)sc2nc3ccccc3n12 | - | - | - | - | - | - | . | . | .
C=CCN1C(=O)[C@@H](CC(=O)N2CCC(c3ccccc3)CC2)[C@]2(C(=O)OCC)CCCCC/C=C/12 | - | . | . | . | . | . | . | . | .
COc1ccc(-c2nc3ccccc3c(=O)n2Cc2ccccc2)cc1COc1ccc(NC(C)=O)cc1 | - | . | . | . | . | . | . | . | .
O=C(Cc1ccccc1)NCC1COc2ccccc2O1 (stereo unspecified) | - | - | - | - | - | - | . | . | .
O=C(O)COc1ccccc1/C=N/NC(=O)c1cc2ccccc2cc1O | 37.2 | - | - | 42.9 | - | - | - | . | -
COc1ccc(-c2csc(Nc3ccc(S(=O)(=O)Nc4cc(C)on4)cc3)n2)cc1C | 33.5 | - | 37.3 | 39.9 | - | - | 61.5 | . | -
COc1cc(CC(=O)N2CCc3ccccc32)cc(OC)c1OC | - | - | - | - | - | - | . | . | .
O=[N+]([O-])c1cc(-c2ccc(/C=N/c3nc4ccccn4c3-c3ccco3)o2)ccc1Cl | 45.6 | 36.7 | - | 34.6 | - | - | - | 45.6 | -
COc1cc([N+](=O)[O-])cc(/C=C2/SC(=S)N(Cc3ccccc3)C2=O)c1O | - | - | - | - | - | - | . | . | .
CCc1cccc(CC)c1NC(=S)NCCc1c(C)[nH]c2ccccc12 | - | - | - | - | - | - | . | . | .
Oc1ccc(C2C[C@H]3CC[C@@H]2C3)cc1O (stereo partly specified) | 30.4 | 50.5 | - | 51.8 | - | 75.1 | 32.1 | 75.6 | -
CC(C)(N[C@@H](Cc1ccccc1)C(=O)NCCCc1ccccc1)C(=O)NCc1ccccc1 | - | . | . | . | . | . | . | . | .
Cc1c(Br)c(O)c(Br)c2sc(=O)oc12 | 67.1 | 47.1 | - | 83.7 | - | - | - | - | 66.2
CN(C)c1ncc(C2=C(Cl)C(=O)C(N3CCCC3)=C(Cl)C2=O)s1 | 62.7 | 38.5 | - | 49.5 | 26.9 | - | - | . | 83.3
NC(=O)c1c(N)[nH]c(C(=O)c2ccccc2)c1-c1ccccn1 | - | . | . | . | . | . | . | . | .
CCC(=O)c1ccc(OCC(=O)NCC2COc3ccccc3O2)cc1 (stereo unspecified) | - | - | - | - | - | - | . | . | .
CN(C)c1ccc(O)c2c1CC1CC3[C@@H](N(C)C)C(=O)C(C(N)=O)=C(O)[C@]3(O)C(=O)C1=C2O (stereo partly specified) | 76.9 | - | 33.0 | 53.4 | 29.4 | - | - | . | 44.0
CCOC(=O)C1Nc2ccc(Br)cc2C2C=CCC12 (stereo unspecified) | 52.7 | 65.3 | - | 35.0 | - | - | - | - | 52.1
CCN(CC)C(=O)CC[C@H]1CC[C@]2(CCCN(C3CCCCC3)C2)O1 | - | . | . | . | . | . | . | . | .
COCCCNC(=O)C[C@H]1C[C@@]2(C(=O)OC)C(=C[C@H](C(C)C)O[C@@H]2C2CC2)N(Cc2ccc3c(c2)OCO3)C1=O | - | . | . | . | . | . | . | . | .
COC(=O)C1CN(Cc2cn(Cc3ccc(Cl)cc3)nn2)CCS(=O)(=O)N1Cc1ccc(Cl)cc1 (stereo unspecified) | - | . | . | . | . | . | . | . | .
Fc1ccccc1Cn1ccc2ccc(-c3ccc4ccn(Cc5ccccc5)c4c3)cc21 | - | . | . | . | . | . | . | . | .
O=C(/C=C/c1ccccc1)c1cc(Br)ccc(=O)c1O | 37.4 | 58.3 | 36.7 | 36.0 | - | - | - | 65.2 | -
SMILES | ABHD4 inh | HTRA1 inh | PAFAH2 inh | pPAFAH inh | PAFAH1B3 FP inh | PAFAH1B2 inh | pPAFAH confirm | HTRA1 inh conf | mABHD4 conf
O=C(O)CCCNc1cc(N2CCN(C(=O)c3ccco3)CC2)c2noc3c2c1C(=O)c1ccccc1-3 | 65.7 | 51.5 | - | 57.1 | - | - | 30.8 | 46.6 | 42.8
CCCCCCC(=O)Nc1nc(C)c(-c2csc(Nc3cc(OC)ccc3OC)n2)s1 | 33.8 | - | - | 47.2 | - | - | 41.1 | . | 48.6
C[C@H]1[C@@H](NC(=O)C2CCC2)CC[C@@]23CCCN2C(=O)CCC[C@@H]13 | - | . | . | . | . | . | . | . | .
CC(=O)C1=C(O)C(=O)N(c2cc(C(C)(C)C)on2)C1c1ccc(C(C)C)cc1 (stereo unspecified) | . | - | - | - | - | - | . | . | .
CCC(C(=O)Nc1ccccc1N1CCCC1)c1cccc(C)c1 (stereo unspecified) | - | . | . | . | . | . | . | . | .
Cc1cc2cc(CNS(=O)(=O)c3ccccc3)ccc2n1C | 37.0 | 51.3 | - | 47.2 | - | - | 35.1 | - | -
COC(C/C=C/C(=O)COCc1ccccc1)OC | - | - | - | . | - | - | . | . | .
Cc1ccc(S(=O)(=O)NCCCN(C)C)cc1 | - | - | - | - | - | - | . | . | .
CCc1nccn1CC(=O)c1ccc(O)c(O)c1 | - | . | . | . | . | . | . | . | .
O=C(N/N=C\c1c(O)ccc2ccccc12)c1cncc(Br)c1 | 34.2 | 52.8 | - | 41.3 | - | - | 57.8 | 49.9 | -
Cc1ccc(-c2nc3ncccn3c2NC(=O)c2cccc(C)c2)cc1 | - | . | . | . | . | . | . | . | .
CN1C(=O)[C@@](O)(c2cccn2C)c2cc(Cl)ccc21 | - | . | . | . | . | . | . | . | .
O=C(O)CCNc1ccc(NCCC(=O)O)c2c1C(=O)c1ccccc1C2=O | 56.1 | 44.4 | 45.9 | 61.5 | - | - | - | 58.6 | 65.4
C=CCN1C(=O)[C@@H](CC(=O)N2CCN(C(=O)OCC)CC2)[C@]2(C(=O)OC)CCCCC=C12 | - | . | . | . | . | . | . | . | .
CCOC(=O)c1c(N)sc(=S)c2c1CCC2 | 41.6 | 38.3 | - | 48.8 | - | - | - | - | -
O=C1CC(N(O)c2ccccc2)C(=O)N1c1ccc(Cl)c(Cl)c1 (stereo unspecified) | 46.2 | 60.0 | - | 49.1 | - | - | - | - | 88.6
O=C1/C(=C/C=C/c2ccco2)SC(=S)N1c1ccc(O)cc1 | 37.0 | - | - | 83.0 | - | - | 40.7 | . | -
O=C(NN=C1CCN(Cc2ccccc2)CC1)c1cc2ccccc2cc1O | 46.0 | - | - | 47.2 | - | - | - | . | 42.7
Cc1cc(C(=O)Nc2ccc(Cl)c(Cl)c2)n(-c2ccccc2)n1 | - | . | . | . | . | . | . | . | .
CC(=O)N1CCC(=NNC(=O)c2cc3ccccc3cc2O)CC1 | 34.5 | 50.7 | - | 43.6 | - | - | - | - | -
CCCCCC(=O)Nc1nc(C)c(-c2csc(Nc3cc(OC)ccc3OC)n2)s1 | 43.9 | 41.8 | - | 39.6 | - | - | 28.7 | - | 56.1

Screening data (PubChem)
